# Results taken from PubChem BioAssay AID651740 (Broad Institute, 2012).
# The campaign covered roughly 5,600 compounds. About 1,200 (21%) were called active. About 3% were inconclusive and are not listed.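 How the source made its calls: active means mean inhibition above about 95%, with at least 55% of replicates also reaching it (limit read from the data); inconclusive means meets just one of the two conditions; inactive means meets neither condition.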 Only a sample is shown.
# Test: Trypanosoma cruzi growth blockers in host fibroblasts – NIH3T3 host cells, beta-gal parasites, cherry-pick, set 2, confirmation (AID 651740);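 further: plate controls were neutral control median for no effect and positive control median for full effect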
# Conditions: T. cruzi beta-gal in NIH3T3, GalScreen luminescence, 90 h; at 2.09 µM; stronger effect = higher value
# Outline: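 Material: mouse NIH/3T3 fibroblasts infected with beta-galactosidase T. cruzi Tulahuen C4; medium: DMEM plus 2% fetal bovine serum, 1% PSG; dosing: single point, 100 nL compound in DMSO pinned per well; times: ≥90 h infection with compound, 60 min read delay; signal: GalScreen lysis and luminescent beta-gal signal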
row,Structure (SMILES),inhibition
1,N#Cc1cccc(-c2ccc([C@H]3[C@H](CO)N4CCCCN(C(=O)Nc5cccc(F)c5)C[C@@H]34)cc2)c1,87.9% (inactive)
2,C[C@@H]1CCCCO[C@H](CN(C)Cc2ccccc2)[C@@H](C)CN([C@@H](C)CO)C(=O)c2cc(NC(=O)Nc3ccc(F)cc3)ccc2O1,103% (active)
3,C[C@H]1CCCCO[C@H](CN(C)Cc2ccccc2)[C@@H](C)CN([C@@H](C)CO)C(=O)c2cc(NC(=O)c3ccccc3)ccc2O1,68.2% (inactive)
4,O=C(CN1CCOCC1)N1CCCCN2[C@@H](CO)[C@H](c3ccc(-c4ccccc4)cc3)[C@@H]2C1,36.1% (inactive)
5,CNC[C@@H]1Oc2cc(C#CCC3CCCC3)ccc2S(=O)(=O)N([C@H](C)CO)C[C@H]1C,31.6% (inactive)
6,C[C@H](CO)N1C[C@H](C)[C@@H](CN(C)S(=O)(=O)c2ccccc2)Oc2ncc(C#Cc3ccccc3F)cc2C1=O,93% (inactive)
7,COc1ccc(S(=O)(=O)Nc2ccc3c(c2)C(=O)N([C@@H](C)CO)C[C@H](C)[C@H](CN(C)Cc2ccc(C(F)(F)F)cc2)O3)cc1,42.3% (inactive)
8,Cc1ccc(-c2ccc([C@H]3[C@H](CO)N4CCCCN(Cc5cncnc5)C[C@@H]34)cc2)cc1,50.8% (inactive)
9,CCS(=O)(=O)N1CCCCN2[C@@H](CO)[C@@H](c3ccc(-c4ccccc4)cc3)[C@@H]2C1,27.5% (inactive)
10,Cc1ccc(S(=O)(=O)N(C)C[C@@H]2OCCCC[C@@H](C)Oc3ccc(NS(=O)(=O)c4ccc(F)cc4)cc3C(=O)N([C@H](C)CO)C[C@H]2C)cc1,76.8% (inactive)
11,CC(=O)N(C)C[C@@H]1[C@@H](c2ccc(-c3ccccc3F)cc2)[C@@H](CO)N1C(C)=O,26.5% (inactive)
12,Cc1noc(C)c1S(=O)(=O)N(C)C[C@H]1Oc2ccc(N(C)C)cc2CC(=O)N([C@H](C)CO)C[C@@H]1C,-7.54% (inactive)
13,C[C@@H]1CN([C@@H](C)CO)S(=O)(=O)c2ccc(-c3cccc(F)c3)cc2O[C@@H]1CN(C)S(=O)(=O)c1ccccc1,94.1% (inactive)
14,C[C@@H]1CCCCO[C@H](CN(C)Cc2ccc(Cl)c(Cl)c2)[C@H](C)CN([C@@H](C)CO)C(=O)c2cc(NC(=O)C3CCCCC3)ccc2O1,110% (active)
15,C[C@@H]1CN([C@@H](C)CO)S(=O)(=O)c2ccc(C#Cc3ccc(F)cc3)cc2O[C@H]1CN(C)C(=O)c1ccccn1,14.4% (inactive)
16,C[C@@H]1CN([C@H](C)CO)C(=O)c2cccc(NC(=O)c3cnccn3)c2O[C@@H]1CN(C)Cc1ccc(C(=O)Nc2ccccc2N)cc1,82.4% (inactive)
17,C[C@@H]1CN([C@H](C)CO)S(=O)(=O)c2ccc(-c3cccc(F)c3)cc2O[C@H]1CN(C)S(=O)(=O)c1ccc(F)cc1,74.9% (inactive)
18,C[C@H](CO)N1C[C@H](C)[C@H](CN(C)C(=O)Nc2ccc3c(c2)OCO3)Oc2ncc(C#Cc3cccc(F)c3)cc2C1=O,36.1% (inactive)

row,Structure (SMILES),inhibition
1,C[C@H]1CN([C@@H](C)CO)C(=O)c2ccccc2-c2ccccc2CO[C@@H]1CN(C)S(=O)(=O)c1ccc(C(F)(F)F)cc1,71.5% (inactive)
2,C[C@@H]1CN([C@@H](C)CO)C(=O)c2cc(NC(=O)Nc3cccc4ccccc34)ccc2O[C@@H](C)CCCCO[C@H]1CN(C)Cc1ccccc1,94.8% (inactive)
3,C[C@@H](O)C#Cc1ccc([C@@H]2[C@H](CO)N3CCCCN(S(=O)(=O)c4ccccc4)C[C@@H]23)cc1,12% (inactive)
4,C[C@@H]1CN([C@H](C)CO)C(=O)Cc2cc(NC(=O)c3ccncc3)ccc2O[C@H]1CN(C)Cc1ccc(-c2ccccc2)cc1,48.9% (inactive)
5,OC[C@@H]1[C@H](c2ccc(C#Cc3ccccc3)cc2)[C@@H]2CN(Cc3cncnc3)CCCCN12,90.4% (inactive)
6,C[C@@H]1CN([C@H](C)CO)S(=O)(=O)c2ccc(-c3cccc(C#N)c3)cc2O[C@@H]1CN(C)C(=O)Nc1ccccc1F,85.2% (inactive)
7,C[C@@H]1CN([C@H](C)CO)C(=O)c2cccc(NC(=O)NC3CCCCC3)c2O[C@H]1CN(C)Cc1ccc(C(F)(F)F)cc1,106% (active)
8,COc1ccccc1NC(=O)N1CCCCN2[C@H](C1)[C@H](c1ccc(-c3ccccc3)cc1)[C@@H]2CO,65% (inactive)
9,C[C@H]1CN([C@@H](C)CO)S(=O)(=O)c2ccc(C#CC3CCCC3)cc2O[C@@H]1CN(C)C(=O)c1cccc(F)c1,100% (active)
10,C[C@@H]1CN([C@@H](C)CO)S(=O)(=O)c2ccc(/C=C/c3ccccc3)cc2O[C@H]1CN(C)Cc1ccccc1,106% (active)
11,CN1C(=O)c2cc(NC(=O)c3cnccn3)ccc2OC[C@@H]2O[C@H](CC(=O)N[C@@H]3CCN(Cc4ccccc4)C3)CC[C@@H]21,93.2% (inactive)
12,C[C@H](CO)N1C[C@H](C)[C@H](CN(C)Cc2ccncc2)Oc2cc(-c3ccncc3)ccc2S1(=O)=O,90.6% (inactive)
13,Cc1ccc(-c2cnc3c(c2)C(=O)N([C@@H](C)CO)C[C@@H](C)[C@H](CN(C)Cc2ccccc2F)O3)cc1,72.1% (inactive)
14,C[C@H](CO)N1C[C@H](C)[C@@H](CN(C)Cc2ccc(C(F)(F)F)cc2)OCCCC[C@H](C)Oc2ccc(NC(=O)C3CCCCC3)cc2C1=O,106% (active)
15,CN(C)C(=O)c1ccc(-c2ccc([C@H]3[C@@H](CO)N4CCCCN(CC5CC5)C[C@H]34)cc2)cc1,60.8% (inactive)
16,C[C@@H]1CN([C@H](C)CO)C(=O)c2cc(NS(C)(=O)=O)ccc2O[C@@H](C)CCCCO[C@H]1CN(C)S(=O)(=O)c1cn(C)cn1,-5.24% (inactive)
17,COc1ccccc1-c1ccc2c(c1)O[C@H](CN(C)S(=O)(=O)c1ccc(C)cc1)[C@@H](C)CN([C@H](C)CO)S2(=O)=O,91.3% (inactive)
18,C[C@@H]1CN([C@H](C)CO)C(=O)c2cc(NS(=O)(=O)c3cccs3)ccc2O[C@@H](C)CCCCO[C@H]1CN(C)Cc1ccc(C(F)(F)F)cc1,112% (active)
